High-throughput results deposited in PubChem BioAssay by several laboratories.
HSF-1 act: increases HSF-1 driven luciferase reporter signal | activation, % at 9 µM | hit rate 1.7% among 300,000 | NIH3T3-HGL HSF-1 luciferase reporter, MG132, 8 h; 100% = twice DMSO control signal;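 active = mean replicate activation of at least 50% with a set share of replicates each reaching 50%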;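 note: 0% = median of the neutral control wells and 100% = twice that signal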
AI-2 QS modul: modulates the Vibrio harveyi AI-2 quorum sensing system; hit rate 0.4% among 300,000; activity change, % at 7.5 µM; AID 2094; Vibrio harveyi JMH597 AI-2 luminescence/OD600 ratio, 9 h; stronger effect = lower value; strain lacks LuxN and CqsS sensors; 0 = neutral-control median; in the data active = activity change below about -75%, passing the limit was not always enough;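 note: luminescence divided by OD600 gain over 9 h not by final OD600 alone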
HSF1 inhib: HSF1 inhibition | AID 2098 | activity change, negative = inhibition, % at 7.5 µM (by protocol) | hit rate 0.77% among 300,000 | NIH3T3-HGL HSE-luciferase, MG132-induced, luminescence 8 h; stronger effect = lower value;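 active = more than half of replicate wells show activity change below -50%, luminescence cut by over half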;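 note: luciferase reports HSF-1 transcriptional activity via heat shock element; 0% = median of DMSO wells and -100% = zero luminescence signal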
HCV core dimer: blocks dimerization of HCV core protein; TR-FRET GST/Flag-core106 dimerization, 1536-well; hit rate 0.33% among 300,000; inhibition, % at 5 µM; AID 1899;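 active = inhibition above the mean of all tested compounds plus 3 SD, set per screening campaign, cut at about 45% in these data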
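System: GST/Flag-tagged HCV core106 proteins. Incubation: compound-protein-antibody incubation 4 h at 22.5 °C. Technique: HTRF with 340 nm excitation, 617/671 nm emission. Medium: KF-containing HEPES buffer, pH 7.45, DTT, CHAPS, BSA. Read-out: inhibition (%) from 671 over 617 nm ratio. Also added: Eu(K)-anti-GST 90 ng/mL plus XL665-anti-Flag 1 µg/mL.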
PHOSPHO1 inh: PHOSPHO1 (human) inhibition; Q8TCT1; recombinant PHOSPHO1, absorbance phosphatase assay; inhibition, % at 13.3 µM; hit rate 1.1% among 290,000; in the data active = inhibition above about 60%
Target sequence (Q8TCT1 whole entry, looked up): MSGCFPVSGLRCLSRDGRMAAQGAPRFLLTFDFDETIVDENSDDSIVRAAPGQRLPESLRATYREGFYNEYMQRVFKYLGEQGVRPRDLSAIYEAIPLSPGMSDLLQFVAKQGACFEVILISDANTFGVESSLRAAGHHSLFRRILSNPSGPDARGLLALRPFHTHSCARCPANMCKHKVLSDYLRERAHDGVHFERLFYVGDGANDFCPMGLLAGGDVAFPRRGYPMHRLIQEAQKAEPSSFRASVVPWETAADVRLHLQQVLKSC
ALR H2O2 inh: inhibitors of human sulfhydryl oxidase ALR | AID 485317 | hit rate 3.8% among 290,000 | purified ALR, DTT oxidation, H2O2 HRP-luminol luminescence | inhibition, % (test concentration not listed) | P55789;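 active = mean replicate inhibition above about 79%, with every replicate also reaching it, limit read from the data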
Target sequence (P55789 whole entry, looked up): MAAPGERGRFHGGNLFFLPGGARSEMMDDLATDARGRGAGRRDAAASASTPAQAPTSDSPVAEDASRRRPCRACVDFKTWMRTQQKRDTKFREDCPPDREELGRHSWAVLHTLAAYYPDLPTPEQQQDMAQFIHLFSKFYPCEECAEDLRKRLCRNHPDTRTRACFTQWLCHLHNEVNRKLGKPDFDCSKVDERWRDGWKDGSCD
An asterisk follows results filed as active; ? = inconclusive; / = not tested or not shown. This is a sample that favours compounds with a hit; in the whole collection about 6.8% have one here.

SMILES | HSF-1 act | AI-2 QS modul | HSF1 inhib | HCV core dimer | PHOSPHO1 inh | ALR H2O2 inh
CCNC(=S)Nc1cc(-c2ccc(Cl)cc2)[nH]n1 | 20 | -59 | 11 | 1 | -45 | 97*
COc1ccc(/C=N/NC(=O)c2[nH]c3ccc(C)cc3c2-c2ccccc2)c(C(=O)O)c1OC | -5 | 10 | 0 | -1 | 13 | 99*
CCOc1cc2[nH]c(=S)n(C(C)C)c(=O)c2cc1OCC | -1 | 12 | -1 | 3 | 71* | 29
CCCn1nnc(NC(=S)NC(=O)CC)n1 | 2 | 14 | -6 | -2 | 60* | 22
CCC1(c2ccccc2)NC(=O)N(CC(=O)Nc2ccc(S(=O)(=O)Nc3ncccn3)cc2)C1=O (stereo unspecified) | -20 | 6 | -6 | -1 | / | -7
O=C(O)c1cccc(COc2ccc3c(c2)CCC3)c1 | -82 | 8 | -79* | 4 | -1 | 91*
Cc1ccc(NC2=CC(=O)CC(c3ccco3)C2)c(N)c1 (stereo unspecified) | -5 | 10 | -3 | -2 | -14 | 98*
Nc1ccc2c(c1)OCCOCCOCCOCCOCCO2 | 5 | 18 | -2 | -2 | -5 | 98*
CC(Sc1ccccc1)C(=O)NNC(=O)c1ccncc1 (stereo unspecified) | -1 | -9 | -17 | -4 | / | /
COc1ccc(-c2nc3n(n2)C(c2ccccc2)C2=C(CCCC2=O)N3)cc1OC (stereo unspecified) | -68 | 27 | -57* | -3 | 28 | 97*
NC(=O)SCC(=O)Nc1ccc(Cl)cc1 | 32 | 53 | 4 | -2 | 41 | 99*
Cc1cccc(N2C(=O)C(O)=C(C(=O)c3cccs3)C2c2ccc(F)cc2)n1 (stereo unspecified) | 21 | 22 | 17 | -7 | -20 | 4
CC(=O)N1CC[n+]2c(-c3ccc(Cl)cc3)csc21 | -4 | 6 | 2 | -12 | -7 | 99*
Cc1cccc2nc(-c3ccco3)c(Nc3ccc4c(c3)OCO4)n12 | 10 | 21 | 4 | -3 | -26 | 99*
O=C(N/C(=C/c1ccco1)C(=O)N1CCCCCC1)c1ccccc1 | -5 | 1 | 1 | 10 | 22 | 25
O=C1OCCN1/N=C/c1ccc([N+](=O)[O-])o1 | 11 | ? | 6 | 5 | 4 | -16
CC1(C)CC(=O)C(C2C3=C(CC(C)(C)CC3=O)Oc3ccccc32)C(=O)C1 (stereo unspecified) | 40 | 21 | 10 | -3 | 33 | 6
CC(=O)c1ccc(S(=O)(=O)Nc2ccc(N3CCOCC3)cc2)cc1 | 10 | 24 | -3 | 13 | 22 | 34
CCC(=O)N1CCc2cc(S(=O)(=O)CCC(=O)Nc3nc(C)cs3)ccc21 | -2 | -9 | -2 | -1 | 13 | 99*
COC(=O)Nc1ccc(SCC(=O)c2ccc(Cl)cc2)cc1 | 107* | -58 | 72 | -2 | -77 | /
CCCCCC(=O)Nc1nc(C)c(-c2csc(Nc3ccc(Cl)cc3)n2)s1 | -9 | 14 | 1 | 4 | -143 | -8
COc1ccc2c(c1)C(=NO)c1cc(OC)ccc1-2 | -6 | 11 | 0 | -4 | 54 | 96*
C(=N\Nc1ccc2ccccc2n1)/c1ccc2c(c1)OCCO2 | -85 | 23 | -80* | -3 | 20 | -3
CC(=O)Nc1ccc(SC[C@H](C)CN2CC[C@H](C(C)(C)C)CCC2=O)cc1 | / | / | / | / | / | 99*
Cc1ccc(CO/N=C\Cc2snc(Sc3ncc(C(F)(F)F)cc3Cl)c2C#N)cc1 | 31 | 20 | 19 | 11 | 95* | 40
SMILES | HSF-1 act | AI-2 QS modul | HSF1 inhib | HCV core dimer | PHOSPHO1 inh | ALR H2O2 inh
CCN(CC)c1ccc(NS(=O)(=O)c2ccc(OC)cc2)cc1 | 15 | 11 | 3 | -12 | 33 | 99*
Cc1ccc(S(=O)(=O)N/N=C/c2ccccc2O)cc1[N+](=O)[O-] | -14 | 26 | -5 | -3 | -8 | 96*
CCCCN(C(=O)c1cc(=O)[nH]c2ccccc12)c1c(N)n(CCCC)c(=O)[nH]c1=O | 6 | 21 | 0 | -4 | 14 | -2
Nc1nnnn1/N=C/C(Br)=C/c1ccccc1 | 252* | 7 | 188 | 9 | 1 | -15
Cc1ccc(S(=O)(=O)Nc2ccccc2C(=O)OC(C)C(=O)Nc2ccc3ccccc3c2)cc1[N+](=O)[O-] (stereo unspecified) | 6 | -4 | 2 | 47* | -5 | 0
CCCN(CCC)S(=O)(=O)c1ccc(C(=O)NNc2nc(-c3ccccc3)c3cc(Br)ccc3n2)cc1 | -3 | 15 | 2 | 24 | -6 | -21
CN(C)c1cccc2c1c(NC(=O)c1ccc(F)cc1)nn2C | 24 | 19 | 3 | -9 | 62* | 15
CC(C)N(Cc1ccccc1)C(=O)CN1C(=O)NC2(CCCCCC2)C1=O | / | / | / | / | / | 2
COc1cc(-c2nc(CN3CCCCC3CCNC(C)=O)c(C)o2)ccc1F (stereo unspecified) | -20 | 6 | -6 | -3 | 28 | -1
Cc1ccc(CCC(=O)Nc2ccc(N(C)C)cc2)o1 | -8 | / | -3 | 5 | 30 | 99*
COC(=O)c1ccc(NC(=S)NC(=O)C2CCC2)cc1 | -4 | 13 | 14 | -2 | 9 | 2
CCOC(=O)c1c(NC(=O)C2=COCCO2)sc2c1CCN(C(=O)OC)C2 | -5 | 10 | 0 | 4 | / | -3
CCCC(=O)Nc1ccc2nc(SCC(=O)Nc3ccc(N4CCOCC4)c(Cl)c3)sc2c1 | 45 | 16 | 17 | 4 | -79 | 11
Cc1ccc(Nc2nc(=O)c3cc([N+](=O)[O-])ccc3s2)cc1 | 2 | 7 | -3 | 48* | 35 | -3
C[C@@H]1O[C@@H](O[C@H]2[C@H](O)[C@@H](O)[C@H](Oc3c(-c4ccc(O)c(O)c4)oc4cc(O)cc(O)c4c3=O)O[C@@H]2CO)[C@H](O)[C@H](O)[C@H]1O | / | / | / | / | / | 96*
COc1ccc(N2CCN(C(=O)c3ccc4c(c3)NC(=O)C(CSCc3c(F)cccc3Cl)N4)CC2)cc1 (stereo unspecified) | 7 | 11 | 4 | 67* | 16 | 36
CNC(=S)NNC(=O)COc1cccc(C)c1C | 9 | 18 | -7 | -1 | 0 | 1
O=C(CSc1nnc2ncccn12)Nc1cccc2ccccc12 | 12 | 7 | 1 | -6 | 10 | /
Cc1ccc(S(=O)(=O)N2CCCCC2)cc1NC(=O)CSc1ncccn1 | / | / | / | / | / | -2
COc1ccc(-c2csc(C)n2)cc1Br | 29 | 5 | 19 | -2 | 42 | /
Cc1csc(NC(=O)C(C)Oc2ccc(Cl)cc2C)n1 (stereo unspecified) | / | / | / | / | / | -3
CCc1cccc(NC(=O)C2CCCN(S(=O)(=O)c3cccs3)C2)c1 (stereo unspecified) | -79 | -13 | -73* | -2 | -6 | 11
